ChEMBL document CHEMBL1145822, “4-Aryl-3-(hydroxyalkyl)quinolin-2-ones: novel maxi-K channel opening relaxants of corporal smooth muscle targeted for erectile dysfunction” (J Med Chem, 2003)

Tests used:
Assay type in all cases: functional
[1] = species: Oryctolagus cuniculus; experiment: Percentage inhibition of isometric force in response to 10 uM compound in isolated rabbit corpus cavernosum precontracted with 3 uM phenylephrine
How it was run: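 New Zealand white rabbit (3.4–3.7 kg) corpus cavernosum strips (3–5 mm) in oxygenated modified Krebs Henseleit bicarbonate buffer, 37 °C, equilibrated ≥1 h at 1.0 g resting tension; contracted with phenylephrine 3 μM to steady force before compound; isometric force read; percent inhibition of phenylephrine-induced force relative to vehicle control.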

[2] = species: Xenopus laevis; experiment: Effect of compound (20 uM) on maxi-K-mediated outward current in Xenopus laevis oocytes expressing the cloned hSlo maxi-K channels was determined
How it was run: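 Two-electrode voltage clamp of Xenopus laevis oocytes expressing cloned hSlo maxi-K channels; single 20 μM drug concentration applied, measuring iberiotoxin-sensitive outward K⁺ current in at least five oocytes per compound; result given as mean percent change in hSlo current versus drug-free control (100%).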

[3] = species: Oryctolagus cuniculus; experiment: Tested for concentration dependent relaxation over a period of 90 min in isolated rabbit corpus cavernosum.; conditions: 1.5 h

| IC50 [3] | Structure (SMILES) | Inhibition [1] | Increase [2] |
| --- | --- | --- | --- |
|  | OCCCc1c(O)nc2ccc(C(F)(F)F)cc2c1-c1cc(Cl)ccc1O | 43% | 292% |
|  | OCc1c(O)nc2ccc(C(F)(F)F)cc2c1-c1cc(Cl)ccc1O | 36% | 198% |
|  | COc1ccc(Cl)cc1-c1c(/C=C/CO)c(O)nc2ccc(C(F)(F)F)cc12 | 31.8% | 223% |
|  | OC/C=C/c1c(O)nc2ccc(C(F)(F)F)cc2c1-c1cc(Cl)ccc1O | 46% | 257% |
|  | O=c1[nH]c2cc(C(F)(F)F)ccc2n1-c1cc(Cl)ccc1O | 31% | 132% |
|  | COc1ccc(Cl)cc1-c1c(CCO)c(O)nc2ccc(C(F)(F)F)cc12 | 26.8% | 211% |
|  | COc1ccc(Cl)cc1-c1c(CCCO)c(O)nc2ccc(C(F)(F)F)cc12 | 35.7% | 258% |
|  | COc1ccc(Cl)cc1-c1c(CO)c(O)nc2ccc(C(F)(F)F)cc12 |  | 114% |
| 5 µM | O=c1[nH]c2ccc(C(F)(F)F)cc2c(-c2cc(Cl)ccc2O)c1CCO [BMS-223131] | 83.7% | 378% |
